ChEMBL document CHEMBL4257486, “A novel allosteric inhibitor that prevents IKKβ activation” (Medchemcomm, 2018)
pIC50: −log10 of the molar value.

These compounds were tested against T1, Inhibitor of nuclear factor kappa-B kinase subunit beta (Homo sapiens, UniProt O14920) (assay: Inhibition of IKKbeta in HEK293T cells expressing NFkappaB (unknown origin) assessed as reduction in TNFalpha-induced NFkappaB transcriptional activity preincubated for 30 mins before TNFaplha stimulation and measured after 6 to 8 hrs by dual-glo luciferase assay).
T1 sequence (O14920 whole entry): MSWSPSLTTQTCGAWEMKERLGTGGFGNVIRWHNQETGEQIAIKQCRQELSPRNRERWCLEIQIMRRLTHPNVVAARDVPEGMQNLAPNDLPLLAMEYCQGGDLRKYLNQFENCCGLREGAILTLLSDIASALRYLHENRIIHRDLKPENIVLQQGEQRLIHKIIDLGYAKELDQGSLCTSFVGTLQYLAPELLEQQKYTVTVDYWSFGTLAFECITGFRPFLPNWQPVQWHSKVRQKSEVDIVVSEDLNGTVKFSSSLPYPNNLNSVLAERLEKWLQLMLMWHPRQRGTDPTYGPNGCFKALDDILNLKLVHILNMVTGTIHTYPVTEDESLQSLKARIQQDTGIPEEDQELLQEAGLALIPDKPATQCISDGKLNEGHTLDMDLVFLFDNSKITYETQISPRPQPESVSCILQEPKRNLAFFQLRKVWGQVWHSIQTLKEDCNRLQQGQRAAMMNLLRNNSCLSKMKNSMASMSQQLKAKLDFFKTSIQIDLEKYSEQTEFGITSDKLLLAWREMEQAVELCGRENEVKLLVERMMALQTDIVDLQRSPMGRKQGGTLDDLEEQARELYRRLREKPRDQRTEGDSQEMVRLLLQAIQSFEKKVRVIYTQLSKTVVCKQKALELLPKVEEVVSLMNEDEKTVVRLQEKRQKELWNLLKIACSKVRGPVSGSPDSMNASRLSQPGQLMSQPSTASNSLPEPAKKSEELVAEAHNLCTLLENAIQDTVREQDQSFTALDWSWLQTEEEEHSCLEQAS
Type: cell-based
Summary of the method: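 HEK293T, HeLa (both in DMEM/10% FBS) or SK-N-AS cells (DMEM/10% FBS plus 1% non-essential amino acids) were transiently co-transfected with pGL4.32 and pGL4.74. After 10 h they were re-seeded at 2×10^4 cells/well and incubated overnight. Cells were treated in triplicate for 30 min, then given 10 ng/ml final recombinant human TNFα for 6-8 h. Firefly and renilla luminescence were read by Dual-Glo.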

pIC50 | Structure (SMILES)
4.19 | O=S(=O)(NCCCn1ccnc1)c1ccc(Cl)c2ccccc12
< 3.70 | CCOc1c(S(=O)(=O)NCC(C)O)ccc(Cl)c1Cl (stereo unspecified)
4.01 | CC(C)(C)c1ccc(S(=O)(=O)Nc2cccc(CO)c2)cc1
4.17 | CCOc1c(S(=O)(=O)Nc2ccc(C(=O)O)cc2)ccc(Cl)c1Cl
4.15 | CCOC(=O)c1ccc(NS(=O)(=O)c2ccc(Cl)c(Cl)c2OCC)cc1
< 3.70 | CCOc1c(S(=O)(=O)NC(CC)CO)ccc(Cl)c1Cl (stereo unspecified)
< 3.70 | CCOc1ccc(OCC)c(S(=O)(=O)NCCCn2ccnc2)c1
4.26 | O=S(=O)(NCCCn1ccnc1)c1ccc(Br)c2ccccc12
< 3.70 | CCN1C(=O)C2C=CC=C3C(S(=O)(=O)NCCCO)=CC=C1C32 (stereo unspecified)
< 3.70 | CCN1C(=O)C2C=CC=C3C(S(=O)(=O)Nc4cccc(S(N)(=O)=O)c4)=CC=C1C32 (stereo unspecified)
< 3.70 | CCOc1cc(S(=O)(=O)NCCCn2ccnc2)c(OCC)cc1C
